Measurements as given in article PMC5903480 (Drug Design, Development and Therapy, 2018).

Columns and labels:
[1] = test system: cholesterol absorption; settings: rat model; cited from earlier work
[2] = Tolerability: adverse events in healthy male volunteers; type: in vivo, human; settings: multiple oral doses over 10 days, healthy male subjects
In short: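 Healthy Korean men took the single or combined drugs once daily for 10 days in a 3-period crossover. Monitoring ran throughout and covered vital signs, 12-lead ECG, hematology, blood chemistry, urinalysis and physical examinations. AEs were recorded by symptom, duration, intensity, drug relationship, outcome and seriousness. Counts are subjects (events); frequencies were compared by Fisher's exact test.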

[3] = test system: LDL-C; settings: ezetimibe administered with atorvastatin; cited from earlier work
[4] = Steady-state plasma pharmacokinetics of free and total ezetimibe; type: in vivo, human
In short: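 Ezetimibe 10 mg was given orally once daily for 10 days, alone or with rosuvastatin 20 mg, fasted, in a crossover. EDTA plasma was sampled 0–72 h after the day-10 dose. LC-MS/MS (ezetimibe-d4 internal standard) measured free and total (free plus glucuronide) ezetimibe; LLOQ was 0.2 and 0.5 ng/mL. Analysis was non-compartmental on actual times, with t1/2 as ln(2)/λz. Log-transformed Cmax,ss and AUCτ,ss were compared by ANOVA as geometric mean ratios with 90% CI.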

[5] = single-dose 20 mg ezetimibe; cited from earlier work
[6] = test system: LDL-C; settings: volunteers with hypercholesterolemia, n=8 per group, ezetimibe 10 mg; cited from earlier work
[7] = test system: plasma cholesterol; settings: in humans; cited from earlier work
[8] = healthy subjects, 7 day-dosing, coadministration with rosuvastatin; cited from earlier work

amount of free ezetimibe in the body ([4]; relative to conjugate/total ezetimibe)	90% CI of geometric mean ratio for Cmax,ss of free ezetimibe ([4]; single versus combination treatment, exception to 0.80–1.25)	Structure (SMILES)	cholesterol absorption inhibiting activity (relative potency) [1]	tolerability [2]	additional reductions in LDL-C levels [3]	AEs and physical examinations [5]	Cmax,ss of free ezetimibe [5]	subjects achieving a 35%–50% reduction of LDL-C [6]	reduction of plasma cholesterol [7]	90% CI of AUCmax,ss ratio of free ezetimibe on coadministration [8]	90% CI of Cmax,ss ratio of free ezetimibe on coadministration [8]
		O=C(O)[C@H]1O[C@@H](Oc2ccc([C@@H]3[C@@H](CC[C@H](O)c4ccc(F)cc4)C(=O)N3c3ccc(F)cc3)cc2)[C@H](O)[C@@H](O)[C@@H]1O [ezetimibe glucuronide]	more potent than ezetimibe								
< 8%	1.038–1.346	O=C1[C@H](CC[C@H](O)c2ccc(F)cc2)[C@@H](c2ccc(O)cc2)N1c1ccc(F)cc1 [Ezetimibe]		well tolerated	12%–19%	no AEs or clinically significant changes	5.2 ng/mL	1 of 8	15%–20%	1.094–1.341	0.994–1.285
		CC(C)c1nc(N(C)S(C)(=O)=O)nc(-c2ccc(F)cc2)c1/C=C/[C@@H](O)C[C@@H](O)CC(=O)O [Rosuvastatin]		well tolerated							
